Measured values published in ChEMBL document CHEMBL2390837, “Synthesis, cytotoxic activity and DNA-interaction studies of novel anthraquinone-thiosemicarbazones with tautomerizable methylene group” (Eur J Med Chem, 2013).
pIC50: −log10 of the molar value. Calls of active or inactive are those of the source. The calls are words filed in the database; no cut-off is given here.

What was measured:
Escherichia coli [1] = assay: Induction of Escherichia coli XL1 blue pUC18 DNA cleavage assessed as conversion of supercoiled DNA to relaxed circular DNA at 1:2 compound to iron molar ratio after 90 mins by agarose gel electrophoresis in presence of Fe3+
Outline: (§1)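 AQ-thiosemicarbazone (4 μL of 10 mM) preincubated 60 min at 37 °C in bicarbonate buffer with 2 μL of FeSO₄ or FeCl₃ (20 mM or 40 mM stock). pUC18 (2 μL) then added and incubated a further 90 min. Products run on 1% agarose in TAE at 80 V and stained with ethidium bromide (0.5 µg/mL).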

Escherichia coli [2] = assay: Induction of Escherichia coli XL1 blue pUC18 DNA cleavage assessed as conversion of supercoiled DNA to relaxed circular DNA at 1:1 compound to iron molar ratio after 90 mins by agarose gel electrophoresis in presence of Fe3+; outline: as §1
Escherichia coli [3] = assay: Induction of Escherichia coli XL1 blue pUC18 DNA cleavage assessed as conversion of supercoiled DNA to relaxed circular DNA at 1:2 compound to iron molar ratio after 90 mins by agarose gel electrophoresis in presence of Fe2+; outline: as §1
Escherichia coli [4] = assay: Induction of Escherichia coli XL1 blue pUC18 DNA cleavage assessed as conversion of supercoiled DNA to relaxed circular DNA at 1:1 compound to iron molar ratio after 90 mins by agarose gel electrophoresis in presence of Fe2+; outline: as §1
Escherichia coli [5] = assay: Induction of Escherichia coli XL1 blue pUC18 DNA cleavage assessed as conversion of supercoiled DNA to relaxed circular DNA at 2 mM after 90 mins by agarose gel electrophoresis
Outline: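 Supercoiled pUC18 (262 ng, from E. coli XL1 blue) incubated with 2 mM compound in 20 μL of 40 mM bicarbonate buffer pH 8.4 at 37 °C for 90 min. Reaction stopped with loading buffer. Analyzed on 1% agarose in TAE pH 8.24 at 80 V and stained with ethidium bromide (0.5 µg/mL).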

DNA = assay: Binding affinity to calf thymus DNA at 20 to 80 uM after 1.5 hrs by UV-vis spectrophotometric analysis; type: nucleic-acid assay; conditions: Bos taurus
Outline: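 UV–Vis spectra (200–800 nm, 1 cm cells) of compound at 20, 40, 60 or 80 μM, with or without 0.12 mM CT-DNA. CT-DNA was dissolved in 10 mM Tris-HCl pH 7.9. Mixtures were in 40 mM bicarbonate buffer pH 8.4, incubated 1.5 h at 37 °C with occasional vortexing.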

[6] = system: Radical scavenging activity; assay: Antioxidant activity assessed as DPPH radical scavenging activity after 30 mins by spectrophotometric analysis; type: functional
Outline: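 Test solutions at 8–1000 μM in methanol mixed 1:1 by volume with 200 μM DPPH in methanol, kept 30 min in the dark at room temperature. Absorbance read at 517 nm against blanks without DPPH. Percent scavenging = (A_DPPH − A_sample)/A_DPPH × 100. IC50 (concentration halving DPPH absorbance) read from a plot of % versus concentration. Ascorbic acid and BHT used as standards.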

HeLa [7] = assay: Induction of apoptosis in human HeLa cells at IC90 after 24 hrs by propidium iodide staining-based FACS flow cytometric analysis in presence of caspase-9 inhibitor Z-LEHD-FMK; type: functional, cell-based
HeLa [8] = assay: Induction of apoptosis in human HeLa cells at IC90 after 24 hrs by propidium iodide staining-based FACS flow cytometric analysis in presence of caspase-8 inhibitor Z-IETD-FMK; type: functional, cell-based
HeLa [9] = assay: Induction of apoptosis in human HeLa cells at IC90 after 24 hrs by propidium iodide staining-based FACS flow cytometric analysis in presence of caspase-3 inhibitor Z-DEVD-FMK; type: functional, cell-based
HeLa [10] = assay: Cell cycle arrest in human HeLa cells assessed as accumulation at subG1 phase after 24 hrs by propidium iodide staining-based FACS flow cytometric analysis; type: functional
HeLa [11] = assay: Cell cycle arrest in human HeLa cells assessed as accumulation at G2/M phase at 2 times IC50 after 24 hrs by propidium iodide staining-based FACS flow cytometric analysis (reference value: 21.66%); type: functional
HeLa [12] = assay: Cell cycle arrest in human HeLa cells assessed as accumulation at S phase at 2 times IC50 after 24 hrs by propidium iodide staining-based FACS flow cytometric analysis (reference value: 16.22%); type: functional
HeLa [13] = assay: Cell cycle arrest in human HeLa cells assessed as accumulation at G1 phase at 2 times IC50 after 24 hrs by propidium iodide staining-based FACS flow cytometric analysis (reference value: 51.97%); type: functional
HeLa [14] = assay: Cell cycle arrest in human HeLa cells assessed as accumulation at subG1 phase at 2 times IC50 after 24 hrs by propidium iodide staining-based FACS flow cytometric analysis (reference value: 9.10%); type: functional
HeLa [15] = assay: Cell cycle arrest in human HeLa cells assessed as accumulation at G2/M phase at IC50 after 24 hrs by propidium iodide staining-based FACS flow cytometric analysis (reference value: 21.66%); type: functional
HeLa [16] = assay: Cell cycle arrest in human HeLa cells assessed as accumulation at S phase at IC50 after 24 hrs by propidium iodide staining-based FACS flow cytometric analysis (reference value: 16.22%); type: functional
HeLa [17] = assay: Cell cycle arrest in human HeLa cells assessed as accumulation at G1 phase at IC50 after 24 hrs by propidium iodide staining-based FACS flow cytometric analysis (reference value: 51.97%); type: functional
HeLa [18] = assay: Cell cycle arrest in human HeLa cells assessed as accumulation at subG1 phase at IC50 after 24 hrs by propidium iodide staining-based FACS flow cytometric analysis (reference value: 9.10%); type: functional
MRC5 = assay: Cytotoxicity against human MRC5 cells after 72 hrs by MTT assay; type: cell-based; conditions: MRC5, 72 h
Outline: (§2)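 Cells seeded in 96-well plates: HeLa 2000, MDA-MB-361 7000, MDA-MB-453 3000, K562, A549 and MRC-5 5000 per well. Compounds added at 5–100 μM (final), DMSO ≤0.5%, in RPMI-1640 with 10% FBS. Added after 24 h, except K562 at 2 h after seeding. Exposure 72 h, then MTT 4 h at 37 °C, SDS solubilization, A570 read. IC50 is the mean ± SD of three independent experiments.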

A549 = assay: Cytotoxicity against human A549 cells after 72 hrs by MTT assay; type: functional, cell-based; conditions: A549, 72 h; outline: as §2
K562 = assay: Cytotoxicity against human K562 cells after 72 hrs by MTT assay; type: functional, cell-based; conditions: K562, 72 h; outline: as §2
MDA-MB-361 = assay: Cytotoxicity against human MDA-MB-361 cells after 72 hrs by MTT assay; type: functional, cell-based; conditions: MDA-MB-361, 72 h; outline: as §2
MDA-MB-453 = assay: Cytotoxicity against human MDA-MB-453 cells after 72 hrs by MTT assay; type: functional, cell-based; conditions: MDA-MB-453, 72 h; outline: as §2
HeLa [19] = assay: Cytotoxicity against human HeLa cells after 72 hrs by MTT assay; type: functional, cell-based; outline: as §2

Activity (Escherichia coli [1]): inactive
Activity (Escherichia coli [2]): inactive
Activity (Escherichia coli [3]): Active
Activity (Escherichia coli [4]): inactive
Activity (Escherichia coli [5]): inactive
Activity (DNA): Active
pIC50 [6]: 4.58
SMILES: CCCCCCNC(=S)N/N=C(/CC(=O)c1cccc2c1C(=O)c1ccccc1C2=O)C(=O)OCC
Activity (HeLa [7]): Active
Activity (HeLa [8]): Active
Activity (HeLa [9]): Active
Activity (HeLa [10]): Dose-dependent effect
Activity (HeLa [11]): 3.84%
Activity (HeLa [12]): 17.17%
Activity (HeLa [13]): 36.66%
Activity (HeLa [14]): 37.32%
Activity (HeLa [15]): 19.83%
Activity (HeLa [16]): 14.62%
Activity (HeLa [17]): 37.89%
Activity (HeLa [18]): 25.02%
pIC50 (MRC5): 4.38
pIC50 (A549): 4.36
pIC50 (K562): 5.23
pIC50 (MDA-MB-361): 5.35
pIC50 (MDA-MB-453): 4.71
pIC50 (HeLa [19]): 5.12
